EWS-Fli inh – EWS/Fli-driven NR0B1 reporter inhibitors, primary screen, A673 cells, NR0B1 luciferase, luminescence, MLPCN library; viability-normalised; inhibition, % at 12.6 µM; hit rate 0.67% among 350,000; AID 651661, 2012;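 active = mean inhibition of at least 50% after viability correction, with every replicate also passing that limit; inconclusive = mean reaches 50% but only one of two replicates passes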;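 also: firefly luciferase signal divided by Alamar Blue viability fluorescence both relative to DMSO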
FN deposit inh – inhibitors of fibronectin matrix deposition, primary screen, AH1F cells, Alexa488-fibronectin fluorescence, plate reader; AH1F fibroblasts, overnight; AID 743247, 2014; hit rate 0.086% among 350,000; inhibition, % at 12.6 µM;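 active = mean inhibition across replicates of 30% or more, regardless of how many single replicates reach that level; inconclusive = mean under 30% yet at least half of replicates reach 30%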;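 also: positive control wells lacked labelled fibronectin entirely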
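Assay system: AH1F fibroblasts assembling fluorescent fibronectin matrix; Amount: 10000 AH1F cells per well; Buffer or medium: DMEM, 2% serum; Probe or stimulus: Alexa488-fibronectin, 24 nM final in well; Doses: single compound dose, delivered by pin transfer; Incubation: 1 h adhesion, overnight exposure; Measured by: fluorescence 485/525 nm; Read-out: fibronectin deposition inhibition.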
AF4-AF9 inh – inhibitors of AF4 peptide binding to AF9, primary screen, biochemical, AlphaScreen, biotin-AF4 peptide, FLAG-AF9, single point. Protein AF-9 (Homo sapiens), P42568. inhibition, % at 10 µM. hit rate 0.47% among 350,000. AID 651704, 2012;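 active = every replicate reaching a set inhibition limit, whatever the replicate mean, cut at about 25% in these data; inconclusive = mean inhibition reaches that limit but some replicates miss it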;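 also: 0% = plate neutral control median and 100% = total signal loss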
Target sequence (P42568 whole entry, looked up): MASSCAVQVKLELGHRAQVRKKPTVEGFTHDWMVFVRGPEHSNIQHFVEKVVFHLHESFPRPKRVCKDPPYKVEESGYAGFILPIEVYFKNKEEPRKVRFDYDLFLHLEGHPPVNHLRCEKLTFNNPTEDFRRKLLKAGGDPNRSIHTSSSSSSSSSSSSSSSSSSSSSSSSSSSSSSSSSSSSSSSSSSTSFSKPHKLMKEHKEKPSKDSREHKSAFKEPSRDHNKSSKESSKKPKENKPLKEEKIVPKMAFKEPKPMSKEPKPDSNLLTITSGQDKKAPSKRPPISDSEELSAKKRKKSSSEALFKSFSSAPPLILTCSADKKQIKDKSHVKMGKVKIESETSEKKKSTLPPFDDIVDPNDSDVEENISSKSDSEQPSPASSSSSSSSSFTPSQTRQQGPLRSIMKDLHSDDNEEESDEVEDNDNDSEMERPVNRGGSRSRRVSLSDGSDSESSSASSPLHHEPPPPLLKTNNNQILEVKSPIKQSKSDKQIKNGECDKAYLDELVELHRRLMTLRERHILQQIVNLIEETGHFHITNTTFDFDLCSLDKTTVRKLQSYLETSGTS
Env fusion inh – inhibitors of HIV-1 Env-driven cell-cell fusion, primary screen, HeLa-JRFL effector, CEM21 target cells, luciferase | inhibition, % at 12.3 µM | hit rate 1.1% among 360,000 | AID 651610, 2012;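 active = mean replicate inhibition score of at least 50 and every replicate individually at or above 50; inconclusive = only one of the two criteria met; inactive = mean below 50 and not all replicates reaching 50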;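 also: 0% = plate neutral controls and 100% = maraviroc near 300 nM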
PAX8 reporter – inhibitors of PAX8-driven TPO luciferase reporter, primary screen, RMG-I cells, single concentration | hit rate 1.2% among 360,000 | inhibition, % at 12.6 µM | AID 652154, 2013 | SteadyGlo, 24 h;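 active = mean replicate inhibition at least 60% with every replicate also reaching 60%; inconclusive = only one of the two criteria is met; inactive = mean below 60% and not all replicates reaching 60%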;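 also: luciferase light reporting Pax8 driven TPO promoter activity; plate controls were median of neutral control wells for no effect and mitoxantrone controls for full effect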
Glyco luc inh – increase of ERlucT glycosylation luciferase signal, primary screen, N-linked glycosylation inhibitor project, D54 ERlucT cells, luminescence, set 2 | hit rate 0.23% among 360,000 | D54 ERlucT glycosylation luciferase reporter, 24 h; percent of 100 nM tunicamycin response | reporter increase, % at 12.5 µM;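 active = mean luciferase reporter signal, scaled so untreated is 0 and the glycosylation-blocking control 100, at or above a set limit in every replicate; inconclusive = mean reaches the limit but not every replicate does; inactive = mean below the limit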;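 also: luciferase carries N-glycosylation sites so blocking glycosylation raises the light; 0% = median of neutral control wells and 100% = median of 100 nM tunicamycin wells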
An asterisk follows results filed as active; u = inconclusive; x = no result given; [ ] = remark or other dose. Compounds with a hit are over-represented: about 2.5% of the library has one in this group of screens.

SMILES | EWS-Fli inh | FN deposit inh | AF4-AF9 inh | Env fusion inh | PAX8 reporter | Glyco luc inh
O=C(NCC1CCCCC1)[C@@H]1[C@@H](CO)[C@@H]2Cn3c(ccc(C4=CCCCC4)c3=O)[C@H]1N2 | -11 | x | -2 | x | x | x
CC(C)CCN(C(=O)c1csnn1)C(C(=O)NC1CCCCC1)c1ccc(F)cc1 (stereo not drawn) | 1 | -3 | 10 | 59* | 10 | 0
CCn1c(-c2ccccc2)c(C(=O)CCl)c2ccccc21 | 34 | -1 | 1 | 41 | 39 | 13
COc1ccc2c3c(n(C)c2c1)[C@H](CO)NCC31CN(C(C)=O)C1 | 6 | x | -1 | x | x | x
O=C(NC[C@H]1[C@H](c2ccccc2)[C@H](CO)N1Cc1ccccn1)C1CCC1 | -11 | -5 | x | x | 1 | x
CCOC(=O)c1sc2nc3c(SCCC(=O)O)cc(C(=O)c4cc(OC)ccc4O)cn3c(=O)c2c1C | 18 | 1 | 2 | 72* | 12 | -4
Cc1ccc2c(c1)[C@H]1[C@H](CO2)[C@H](c2ccccc2)[C@]2(C)C(=O)Nc3ccccc3C(=O)N12 | 57* | -2 | 1 | 27 | 45 | 13
C[C@H](CO)N1C[C@H](C)[C@@H](CN(C)Cc2ccc(Oc3ccccc3)cc2)Oc2ncc(-c3ccncc3)cc2C1=O | 29 | 12 | 11 | -22[16.7 µM] | x | x
CCN(CC(=O)Nc1cccc(OC)c1)c1ncnc2sc(C)c(C)c12 | x | -1 | x | 58* | 8 | -2
COc1ccc(Nc2ccc(Nc3ccc(OC)cc3)nn2)cc1 | 11 | -9 | 4 | 5 | -25 | 1
C[C@H]1CN([C@@H](C)CO)S(=O)(=O)c2ccc(-c3ccc(C#N)cc3)cc2O[C@@H]1CN(C)Cc1cccc(F)c1 | 18 | x | 0 | 3[16.7 µM] | 76* | x
CC(=O)NC1=C(Nc2ccc(N(C)C)cc2)C(=O)c2ccccc2C1=O | -49 | 7 | 22 | -32 | -36 | -11
C[C@H]1CCCCO[C@H](CN(C)C(=O)Nc2ccc(C(F)(F)F)cc2)[C@@H](C)CN([C@@H](C)CO)C(=O)c2cc(NC(=O)Nc3ccc(F)cc3)ccc2O1 | -11 | 2 | 1 | 77*[16.7 µM] | 84* | x
O=C(CN1C(=O)c2ccccc2S1(=O)=O)c1ccc(O)c(O)c1 | 22 | -9 | -2 | 23 | -4 | -11
C[C@H](CO)N1C[C@H](C)[C@H](CN(C)C(=O)Nc2ccc(F)cc2)Oc2ncc(C#Cc3ccccc3)cc2C1=O | -3 | x | x | 2[16.7 µM] | x | x
COc1ccc(Nc2c3c(nc4ccccc24)CCCC3)cc1OC | -5 | 6 | 10 | 1 | 1 | 7
C[C@@H]1CN([C@@H](C)CO)C(=O)Cc2cc(NS(=O)(=O)c3ccc(Cl)cc3)ccc2O[C@H]1CN(C)CC1CC1 | 7 | x | 2 | x | x | x
C#CC(=O)CC1(CN(Cc2ccccc2)C(=O)OC(C)(C)C)CCCCC1 | 15 | -14 | -4 | -22 | 76* | 20
CC(Nc1nc(-c2ccc(F)cc2)cs1)c1nc2cc(C(F)(F)F)ccc2n1CCOCCO (stereo not drawn) | -13 | -2 | -2 | 3 | -13 | 5
C[C@H]1CN([C@@H](C)CO)C(=O)c2c(c3ccccc3n2C)-c2ccccc2CO[C@@H]1CN(C)Cc1cccc(C(F)(F)F)c1 | 3 | -19 | 5 | x | 82* | x
Cc1noc(C)c1NC(=O)N(C)C[C@H]1Oc2ccc(NC(=O)CCCN(C)C)cc2CC(=O)N([C@@H](C)CO)C[C@@H]1C | -6 | x | 31* | -14[16.7 µM] | -14 | x
C[C@@H]1CCCCO[C@@H](CN(C)C)[C@H](C)CN([C@@H](C)CO)C(=O)c2cc(NC(=O)NC3CCCCC3)ccc2O1 | 6 | x | x | -2[16.7 µM] | -1 | x
COc1ccc(C2=NOC(Cn3nc(-c4ccccc4)cc3C(=O)NCc3cccc(Br)c3)C2)cc1 (stereo not drawn) | -10 | -5 | -19 | -1 | -14 | -2
Cc1ccc(CNC(=O)c2ccc3c(=O)c(O)c(-c4ccc(C)cc4)[nH]c3c2)cc1 | 9 | 13 | -1 | 57* | 70* | -12
CCC(=O)NC1=C(NC(C)c2ccccc2)C(=O)c2ccccc2C1=O (stereo not drawn) | x | x | x | x | x | 6
SMILES | EWS-Fli inh | FN deposit inh | AF4-AF9 inh | Env fusion inh | PAX8 reporter | Glyco luc inh
COC(=O)[C@]1(C)N[C@H](CN(C)C(=O)Nc2ccc(Cl)cc2)[C@@H]2C(=O)N(Cc3ccccc3)C(=O)[C@@H]21 | -3 | -1 | -3 | 79* | -4 | 1
O=C(CSc1nnc(-c2ccc(F)cc2)c2ccccc12)Nc1ccccc1 | 63* | x | 4 | 8 | -12 | 0
Cc1ccc(S(=O)(=O)N2CC3(C)CN(S(=O)(=O)c4ccc(C)cc4)CC(C)(C2)C3)cc1 | 3 | x | -32 | x | x | 1
Oc1ccc(CN2CCC(Cc3ccccc3)CC2)c2cccnc12 | 43 | x | 76* | -1 | 76* | x
COc1ccccc1S(=O)(=O)N[C@@H]1CC[C@H](CCNC(=O)C2CCOCC2)O[C@@H]1CO | x | x | 0 | x | x | x
C[C@H]1CCCCO[C@@H](CN(C)Cc2ccc(C(F)(F)F)cc2)[C@@H](C)CN([C@@H](C)CO)C(=O)c2cc(NS(=O)(=O)c3ccccc3)ccc2O1 | -19 | -4 | 2 | -1[16.7 µM] | 87* | x
COc1ccc2c3c(n(C)c2c1)[C@H](CO)NCC31CCN(Cc2cc(F)ccc2F)CC1 | 1 | 10 | 26* | x | -2 | x
Cc1csc2sc(-c3ccnc(SCC(=O)NCc4ccccc4)n3)c(C)c12 | 55* | 0 | -2 | -55 | 30 | 16
CCCCOP(=O)(c1ccc(N(C)C)cc1)C(O)c1ccc(N(C)C)cc1 (stereo not drawn) | 3 | x | -1 | 14 | 3 | 2
O=C(c1[nH]c(C(F)(F)F)nc1-c1ccccc1)N1CCN(c2cccc(C(F)(F)F)n2)CC1 | 55* | 4 | -1 | -76 | 23 | 24
S=C(NCCSCc1ccc(Cl)cc1Cl)Nc1ccccc1 | x | -11 | x | -56 | x | -1
CC(=O)N1[C@H](CO)[C@H](c2ccc(C3=CCCC3)cc2)C12CN(C(=O)C1CC1)C2 | 2 | x | 1 | x | -7 | x
CCc1nc2c(OCc3ccc(C(F)(F)F)cc3)cccn2c1N(C)C(=O)c1ccco1 | 4 | 2 | 3 | 57* | 14 | -2
COC(=O)c1ccccc1-c1ccc(C(c2c(C)[nH][nH]c2=O)c2c(C)[nH][nH]c2=O)o1 | 16 | x | -3 | -19 | 21 | 29*
CC(C)(C)S(=O)N1Cc2cc(C(=O)NCCCN3CCOCC3)nc(-c3cccc(C#CCC4CCCC4)c3)c2[C@@H]1CCO (stereo partly drawn) | 21 | 9 | 11 | 22[16.7 µM] | 82* | x
COC(=O)[C@]12C[C@H](CC(=O)NCCC(C)C)C(=O)N(Cc3ccc4c(c3)OCO4)C1=C[C@H](C(C)(C)C)O[C@@H]2C | 17 | -4 | -8 | -11 | 6 | x

Assay outcomes as filed in PubChem BioAssay.
